Results from ChEMBL document CHEMBL1137302 (J Med Chem, 2006).
pEC50: −log10 of the molar value. Activity calls are given as the source filed them. The rule behind the calls is not given here.

What was measured:
D(4) dopamine receptor = target: T1, D(4) dopamine receptor (Homo sapiens, UniProt P21917); test: Agonist activity at human D4.4 receptor in HEK293 cells coexpressing G-alpha-qo5 by FLIPR; format: functional, cell-based
T1 sequence (P21917 whole entry): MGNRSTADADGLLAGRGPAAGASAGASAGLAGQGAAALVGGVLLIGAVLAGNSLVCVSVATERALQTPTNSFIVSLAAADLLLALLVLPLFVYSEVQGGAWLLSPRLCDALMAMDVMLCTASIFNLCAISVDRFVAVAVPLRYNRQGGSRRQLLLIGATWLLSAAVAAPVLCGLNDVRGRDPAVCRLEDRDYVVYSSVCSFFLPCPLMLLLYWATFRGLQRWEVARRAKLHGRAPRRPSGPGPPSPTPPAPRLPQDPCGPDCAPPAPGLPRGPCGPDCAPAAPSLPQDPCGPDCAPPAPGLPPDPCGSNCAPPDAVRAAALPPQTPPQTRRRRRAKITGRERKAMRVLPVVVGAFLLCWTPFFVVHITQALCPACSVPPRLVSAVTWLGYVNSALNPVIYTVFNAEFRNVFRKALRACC

[1] = target: T2, D(4) dopamine receptor (Homo sapiens) (UniProt P21917); test: Agonist activity at human D4.4 receptor in HEK293 cells coexpressing G-alpha-qo5 by FLIPR upto 10 uM; format: functional, cell-based
T2 sequence (whole entry): T1 sequence (P21917 whole entry)

[2] = target: T2, D(4) dopamine receptor (Homo sapiens); test: Activity at human D4.4 receptor in HEK293 cells co-expressing Galphaqo5 by FLIPR; format: functional, cell-based; settings: filed as partial agonist
[3] = Bioavailability in Sprague-Dawley rat at 1 mg/kg, po; format: ADME, organism-based; settings: in vivo
Outline: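 Single 1 mg/kg dose given iv, sc or orally to Sprague-Dawley rats, dogs and monkeys; plasma concentrations followed over time (mean ± SEM, n = 3). Cmax, AUC, half-life, clearance and bioavailability calculated from the curves.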

Rattus norvegicus = test: Proerectile activity in rat measured as incidence of penile erection at 0.1 umol/kg, sc; format: functional
Outline: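 Conscious male rats were given a single subcutaneous injection and observed for penile erections over the following 60 min. The read-out was the incidence of erections, expressed as % of animals ± SEM (n = 12–32 animals per group), with significance tested against controls. The value is the maximal incidence at the maximally effective dose.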

[4] = Agonist activity at ferret D4 receptor in HEK293 cells coexpressing G-alpha-qo5 by FLIPR; format: functional, cell-based, Mustela putorius furo; settings: Mustela putorius
Outline: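 HEK cells cotransfected with ferret D4 receptor and chimeric G protein Gqo5, with receptor activation read as a calcium flux signal on FLIPR. EC50 is the concentration giving half-maximal activation.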

[5] = Agonist activity at ferret D4 receptor in HEK293 cells coexpressing G-alpha-qo5 by FLIPR relative to dopamine; format: functional, Mustela putorius furo

SMILES	pEC50 (D(4) dopamine receptor)	other results
Cc1cc(C)cc(NC(=O)CN2CCC(c3cccc[n+]3[O-])CC2)c1	7.28	
O=C(NCN1CCC(c2cccc[n+]2[O-])CC1)c1ccc(OC(F)(F)F)c(Cl)c1	6.77	
Cc1cc(Cl)cc(C)c1NC(=O)CN1CCC(c2ccccn2)CC1	6.62	
Cc1cc(NC(=O)CN2CCC(c3cccc[n+]3[O-])CC2)ccc1F	7.74	
Cc1cccc(NC(=O)CN2CCC(c3ccccc3)CC2)c1	6.77	
O=C(CN1CCC(c2cccc[n+]2[O-])CC1)Nc1ccc(F)cc1	7.07	
CCc1cccc(C)c1NC(=O)CN1CCC(c2ccccn2)CC1	6.95	
CCOc1cccc(C(=O)NCN2CCC(c3cccc[n+]3[O-])CC2)c1	6.49	
O=C(CN1CCC(c2cccc[n+]2[O-])CC1)Nc1ccccc1F	6.57	
Cc1cccc(C)c1NC(=O)CN1CCC(c2cccc[n+]2[O-])CC1	6.46	
O=C(CN1CCC(c2cccc[n+]2[O-])CC1)Nc1cccc(-c2ccccc2)c1	6.44	
N#Cc1cccc(C(=O)NCN2CCC(c3cccc[n+]3[O-])CC2)c1	6.08	
O=C(CN1CCC(c2ccccn2)CC1)Nc1c(Cl)cc(Cl)cc1Cl	6.84	
Cc1cccc(NC(=O)CN2CCC(c3ccc(F)cc3)CC2)c1		Activity [1]: inactive
O=C(NCN1CCC(c2cccc[n+]2[O-])CC1)c1ccccn1	5.50	
c1ccc(C2CCN(Cc3nc4ccccc4[nH]3)CC2)nc1	7.92	
Cc1ccc(Cl)cc1NC(=O)CN1CCC(c2cccc[n+]2[O-])CC1	6.90	
Cc1ccc(C(=O)NCN2CCC(c3cccc[n+]3[O-])CC2)cc1C(F)(F)F	7.07	
O=C(NCN1CCC(c2cccc[n+]2[O-])CC1)c1ccc(F)c(Cl)c1	7.20	
Cc1ccc(C(=O)NCN2CCC(c3cccc[n+]3[O-])CC2)cc1C	7.42	
O=C(CN1CCC(c2cccc[n+]2[O-])CC1)Nc1cccc(OC(F)(F)F)c1	6.87	

SMILES	pEC50 (D(4) dopamine receptor)	other results
Cc1cc(C(=O)NCN2CCC(c3cccc[n+]3[O-])CC2)ccc1Cl	5.61	
C=Cc1cccc(C(=O)NCN2CCC(c3cccc[n+]3[O-])CC2)c1	7.17	
Cc1cccc(NC(=O)CN2CCC(c3ccccc3C)CC2)c1	6.47	
COc1ccccc1C1CCN(CC(=O)Nc2cccc(C)c2)CC1	6.38	
O=C(CN1CCC(c2cccc[n+]2[O-])CC1)Nc1ccc(F)cc1C(F)(F)F	6.33	
CC(C)Oc1cccc(NC(=O)CN2CCC(c3cccc[n+]3[O-])CC2)c1	6.26	
Cc1cc(C)cc(C(=O)NCN2CCC(c3cccc[n+]3[O-])CC2)c1	7.05	
Cc1cccc(NC(=O)CN2CCC(c3ccccc3C#N)CC2)c1	8.10	
COc1ccc(C2CCN(CC(=O)Nc3cccc(C)c3)CC2)cc1		Activity [1]: inactive
Cc1cccc(NC(=O)CN2CCC(c3ccc(O)cc3)CC2)c1	7.15	Activity [2]: Partial agonist
O=C(CN1CCC(c2cccc[n+]2[O-])CC1)Nc1cccc(Cl)c1	7.21	
CSc1cccc(NC(=O)CN2CCC(c3cccc[n+]3[O-])CC2)c1	7.00	
Cc1cc(C(=O)NCN2CCC(c3cccc[n+]3[O-])CC2)ccc1F	7.30	
O=C(CN1CCC(c2cccc[n+]2[O-])CC1)NC1CCCCC1	6.53	Activity [2]: Partial agonist
c1ccc(N2CCN(Cc3nc4ccccc4[nH]3)CC2)nc1		Activity [2]: Partial agonist
Cc1ccc(Cl)c(NC(=O)CN2CCC(c3cccc[n+]3[O-])CC2)c1Cl	6.46	
O=C(NCN1CCC(c2cccc[n+]2[O-])CC1)c1ccc2ccccc2c1	6.94	
Cc1cccc(NC(=O)CN2CCC(c3ncccc3C#N)CC2)c1	7.44	
COc1cccc(C(=O)NCN2CCC(c3cccc[n+]3[O-])CC2)c1C	6.16	
Cc1cc(Br)ccc1NC(=O)CN1CCC(c2cccc[n+]2[O-])CC1	7.18	
O=C(CN1CCC(c2cccc[n+]2[O-])CC1)Nc1cccc(C(F)(F)F)c1	7.12	

SMILES	pEC50 (D(4) dopamine receptor)	other results
Cc1cccc(NC(=O)CN2CCC(c3cccc(O)c3)CC2)c1	8.10	Activity [2]: Partial agonist
O=C(NCN1CCC(c2cccc[n+]2[O-])CC1)c1cnccc1Cl	5.89	
COc1cccc(C)c1NC(=O)CN1CCC(c2cccc[n+]2[O-])CC1	6.47	
Cc1cccc(NC(=O)CN2CCC(c3ccc(O)cn3)CC2)c1	8.42	bioavailability [3]: 0%
COc1cc(C(=O)NCN2CCC(c3cccc[n+]3[O-])CC2)ccc1Cl	6.80	
Cc1cccc(C(=O)NCN2CCC(c3nccs3)CC2)c1	8.01	
COc1cccc(C)c1NC(=O)CN1CCC(c2ccccn2)CC1	7.40	
O=C(CN1CCC(c2cccc[n+]2[O-])CC1)Nc1cc(Cl)cc(Cl)c1	6.80	
O=C(CN1CCC(c2cccc[n+]2[O-])CC1)Nc1cccc(Cl)c1Cl	6.74	
O=C(NCN1CCC(c2cccc[n+]2[O-])CC1)c1cc(Cl)cc(Cl)c1	7.35	
CCc1cccc(NC(=O)CN2CCC(c3cccc[n+]3[O-])CC2)c1	7.02	
Cc1cccc(Cl)c1NC(=O)CN1CCC(c2ccccn2)CC1	7.22	
Cc1cccc(NC(=O)CN2CCC(c3nccs3)CC2)c1	9.00	
O=C(NCN1CCC(c2cccc[n+]2[O-])CC1)c1ccccc1	6.27	Activity [2]: Partial agonist
O=C(CN1CCC(c2cccc[n+]2[O-])CC1)Nc1cccc(F)c1	6.80	
Cc1cccc(NC(=O)CN2CCC(c3ccccc3F)CC2)c1	9.00	
[O-][n+]1ccccc1C1CCN(Cc2nc3ccccc3[nH]2)CC1	7.27	Activity [2]: Partial agonist
Cc1cccc(NC(=O)CN2CCC(c3cccc(F)c3)CC2)c1	6.29	
CN1CCc2cccc3c2[C@H]1Cc1ccc(O)c(O)c1-3 [APOMORPHINE]		Activity (Rattus norvegicus): 91%; pEC50 [4]: 8.82; Efficacy [5]: 84%
O=C(CN1CCC(c2cccc[n+]2[O-])CC1)Nc1ccc(F)cc1F	6.99	
NCCc1ccc(O)c(O)c1 [DOPAMINE]		pEC50 [4]: 8.57
